# Results of several laboratories.
# Lines come from different studies, so protocols differ.
# RET M918T: Proto-oncogene tyrosine-protein kinase receptor Ret (RET, Homo sapiens, UniProt P07949, M918T)
# RET V804M: Proto-oncogene tyrosine-protein kinase receptor Ret (RET, Homo sapiens, UniProt P07949, V804M)
# RET V804L: Proto-oncogene tyrosine-protein kinase receptor Ret (RET, Homo sapiens, UniProt P07949, V804L)
Compound,target,read-out,technique,tested at,remaining binding [%]
C[C@@H](c1ccc(-n2cnc3c(N)ncnc32)cc1)N1CCc2nn(C)c(Cc3ccccc3)c2C1=O,RET M918T,binding,competition with immobilised ligand,0.1 µM,98
Nc1ncc2c(n1)-c1c([nH]c3ccc(C#CC4CC4)cc13)CCCC2,RET M918T,binding,competition with immobilised ligand,1 µM,100
O=C(Nc1c[nH]nc1C(=O)NC1CCNCC1)c1cc(F)cc(F)c1,RET V804M,binding,competition with immobilised ligand,1 µM,99
Cc1noc([C@H]2C[C@@H](c3ccc(C(F)(F)F)cc3)CN(C(=O)N3CCS(=O)(=O)C3)C2)n1,RET V804L,cell-free assay,competition with immobilised ligand,1 µM,100
COc1ncc2cc3ccccc3nc2c1C#N,"Proto-oncogene tyrosine-protein kinase receptor Ret (RET, Homo sapiens, UniProt P07949)",cell-free assay,competition with immobilised ligand,5 µM,96
COc1cnc(Nc2cccc(S(N)(=O)=O)c2)nc1N1CCN(c2ccccc2)CC1,RET V804L,binding,competition with immobilised ligand,1 µM,73
N#Cc1ccc(Nc2ccc3[nH]c(=O)[nH]c3c2)c(Cl)c1,RET V804M,cell-free assay,competition with immobilised ligand,1 µM,93
O=C(c1ccc(Nc2nccc(-c3cc4ccccc4s3)n2)cc1)N1CCC(N2CCCC2)CC1,RET V804L,binding,competition with immobilised ligand,1 µM,80
Cc1cnn2ncc(-c3ccnc(N(C)C)n3)c2c1,RET V804L,binding,,1 µM,100
O=C(c1ccc(Nc2ncc(Cl)c(-c3cc4ccccc4s3)n2)cc1)N1CCC(N2CCCC2)CC1,RET V804M,binding,competition with immobilised ligand,1 µM,37
COc1ccnn2ncc(-c3ccnc(N(C)C)n3)c12,RET M918T,binding,,1 µM,100
COc1cc(-c2cn(C3CCc4c(F)cccc4N(CC(F)(F)F)C3=O)nn2)ccc1-n1cnc(C)c1 (stereo not shown),RET M918T,cell-free assay,competition with immobilised ligand,1 µM,100
CN(C)c1ncc(F)c(-c2cnn3ncccc23)n1,RET V804M,binding,,1 µM,100
O=C(Nc1ccc(Oc2ccc(F)cc2)cc1)N1CCc2ncccc2[C@H]1c1ccc(F)cc1,RET M918T,cell-free assay,competition with immobilised ligand,1 µM,100
F[C@@H]1CCN(c2nccc(-c3cnn4ncccc34)n2)C1,RET V804L,binding,,1 µM,100
CN(C(=O)c1ccccc1)c1cc(N(C)c2ccc3c(c2)CCc2ccc(C(=O)NCCN4CCOCC4)cc2C3=O)ccc1F,RET M918T,cell-free assay,competition with immobilised ligand,1 µM,100
O=C(NCCCN1CCOCC1)c1ccc(Nc2nccc(-c3cc4ccccc4s3)n2)cc1,RET M918T,binding,competition with immobilised ligand,1 µM,93
CCC(=O)N[C@H]1CC[C@@H](C(=O)N(C)c2ccc(-c3nc4ccccc4o3)cc2)C1,RET V804M,cell-free assay,competition with immobilised ligand,1 µM,100
N[C@@H]1CCN(c2nccc(-c3cnn4ncccc34)n2)C1,RET M918T,binding,,1 µM,94
